Measurements of several laboratories.
Lines come from different studies, so protocols differ.
Organism: Trypanosoma brucei
Effect on: parasite growth

For `O=C(O)c1ccccc1-c1ccccc1C(=O)Nc1cc2c3ccccc3ccc2c2ccccc12`, the EC50 was 24400 nM (resazurin; 72 h).
For `Nc1nc(N)nc(Nc2ccc([As]3SCC(CO)S3)cc2)n1` (centres unmarked), the IC50 was 7 nM (RHODESIENSE STIB900).
For `COC(=O)C1CCN(C(=O)c2ccc(N(C)Cc3cnc4nc(N)nc(N)c4n3)cc2)CC1`, the inhibition was 26% (resazurin; 10 µM; 72 h).
`CNC1CC(c2ccc(Cl)c(Cl)c2)c2ccccc21` (centres unmarked) has an EC50 of 1970 nM (blood stage).
`COC(=O)C1CCN(C(=O)c2ccc(NCc3cnc4nc(N)nc(N)c4n3)cc2)CC1` gave an inhibition of 16% (resazurin; 10 µM; 72 h).
With `c1ccc(CCCN2CCN(CCOC(c3ccccc3)c3ccccc3)CC2)cc1` the EC50 was 9300 nM (blood stage).
The EC50 of `O=C(O)c1ccccc1-c1ccccc1C(=O)Nc1ccc2c(c1)oc(=O)c1ccccc12` is reported as > 50000 nM (resazurin; 72 h).
`Cc1nn(C)c(C)c1NS(=O)(=O)c1c(Cl)cc(-c2ccnc(N3CCNCC3)c2)cc1Cl` has an EC50 of 0.6 nM (RHODESIENSE).
